{"data": "Measured values pooled from the literature", "Rock2": "Rho-associated protein kinase 2 (Rock2, Rattus norvegicus, UniProt Q62868)", "PTGS2": "Prostaglandin G/H synthase 2 (PTGS2, Homo sapiens, UniProt P35354)", "NPY2R": "Neuropeptide Y receptor type 2 (NPY2R, Homo sapiens, UniProt P49146)", "note": "Lines come from different studies, so protocols differ."}
{"Structure (SMILES)": "CNC(=O)c1cc(Oc2ccc(NC(=O)Nc3ccc(Cl)c(C(F)(F)F)c3)cc2)ccn1", "target": "Rock2", "effect on": "enzyme activity", "action": "inhibitor", "tested at": "0.3 µM", "inhibition [%]": 17}
{"Structure (SMILES)": "CCN1CCN(Cc2ccc(NC(=O)c3ccc(C)c(Oc4ccnc5[nH]ccc45)c3)cc2C(F)(F)F)CC1", "target": "Inositol-tetrakisphosphate 1-kinase (Homo sapiens, UniProt Q13572)", "effect on": "target engagement in cells", "action": "inhibitor", "method": "chemoproteomics", "cell line": "Huh-7", "tested at": "10 µM", "inhibition [%]": -35.5}
{"Structure (SMILES)": "CN(C)C1CCN(CC#Cc2nn(C3CCCC3)c3nc(NCc4ccccc4)ncc23)C1 (centres unmarked)", "target": "Ribosomal protein S6 kinase beta-1 (RPS6KB1, Homo sapiens, UniProt P23443)", "effect on": "enzyme activity", "action": "inhibitor", "method": "FRET", "tested at": "1 µM", "inhibition [%]": 4}
{"Structure (SMILES)": "C=C[C@@]1(C)C=C2CC[C@@H]3[C@](C)(CCC[C@@]3(C)C(=O)O)[C@H]2CC1", "target": "PTGS2", "effect on": "enzyme activity", "action": "inhibitor", "tested at": "0.49 µg/mL", "inhibition [%]": 7.14}
{"Structure (SMILES)": "O=C(Nc1ccc(S(=O)(=O)N2CCC(Cl)CC2)cc1)c1ccc([N+](=O)[O-])o1", "target": "NPY2R", "effect on": "ligand displacement", "method": "radioligand", "tested at": "10 µM", "inhibition [%]": 4}
{"Structure (SMILES)": "COc1cc(-c2cc(=O)c3c(O)cc(O)cc3o2)ccc1O", "target": "PTGS2", "effect on": "enzyme activity", "action": "inhibitor", "tested at": "0.49 µg/mL", "inhibition [%]": 0}
{"Structure (SMILES)": "Oc1ccc2ccccc2n1", "target": "Serum paraoxonase/arylesterase 1 (PON1, Homo sapiens, UniProt P27169)", "effect on": "enzyme activity", "action": "inhibitor", "tested at": "20 µM", "inhibition [%]": 84}
{"Structure (SMILES)": "O=C1N=C(N2CCCCN2)S/C1=C\\c1ccc(F)cc1O", "target": "NPY2R", "effect on": "ligand displacement", "method": "radioligand", "tested at": "10 µM", "inhibition [%]": "< 10"}
{"Structure (SMILES)": "Cc1ccc(Nc2nccc(N(C)c3ccc4c(C)n(C)nc4c3)n2)cc1S(N)(=O)=O", "target": "Rock2", "effect on": "enzyme activity", "action": "inhibitor", "tested at": "10 µM", "inhibition [%]": 29}
{"Structure (SMILES)": "COc1cc2c(cc1OC)CN(C(C)CCc1ccc(O)cc1)CC2 (centres unmarked)", "target": "Sigma non-opioid intracellular receptor 1 (SIGMAR1, Cavia porcellus, UniProt Q60492)", "effect on": "ligand displacement", "method": "radioligand", "tested at": "0.1 µM", "inhibition [%]": 34}
{"Structure (SMILES)": "O=C(O)c1ccc(O)cc1", "target": "PTGS2", "effect on": "enzyme activity", "action": "inhibitor", "tested at": "0.98 µg/mL", "inhibition [%]": 32.2}
{"Structure (SMILES)": "CC(CN(C)C)C(Oc1cccc2ccccc12)c1cccs1 (centres unmarked)", "target": "Sigma intracellular receptor 2 (TMEM97, Homo sapiens, UniProt Q5BJF2)", "effect on": "ligand displacement", "method": "radioligand", "tested at": "10 µM", "inhibition [%]": -4.5}
{"Structure (SMILES)": "COc1ccc(-c2cc(=O)c3c(O)cc(O[C@@H]4O[C@H](CO)[C@@H](O)[C@H](O)[C@H]4O)cc3o2)cc1O", "target": "PTGS2", "effect on": "enzyme activity", "action": "inhibitor", "tested at": "7.81 µg/mL", "inhibition [%]": 100}
{"Structure (SMILES)": "O=C(c1ccc(Cl)cc1)N(Cc1ccccc1)C1CCCCC1", "target": "Alpha-2B adrenergic receptor (ADRA2B, Homo sapiens, UniProt P18089)", "effect on": "cell-free assay", "tested at": "10 µM", "inhibition [%]": 7.2}
{"Structure (SMILES)": "COC(=O)c1ccc(O)cc1", "target": "PTGS2", "effect on": "enzyme activity", "action": "inhibitor", "tested at": "15.63 µg/mL", "inhibition [%]": 53.2}
{"Structure (SMILES)": "COc1cc(NC(C)=O)c(Cl)cc1C(=O)Nc1nccs1", "target": "Muscarinic acetylcholine receptor M3 (CHRM3, Homo sapiens, UniProt P20309)", "effect on": "cell-free assay", "tested at": "10 µM", "inhibition [%]": -22.1}
{"Structure (SMILES)": "CCN(Cc1ccccc1C(F)(F)F)C(=O)C1CCN(S(=O)(=O)c2ccc3[nH]ncc3c2)CC1", "target": "NPY2R", "effect on": "ligand displacement", "method": "radioligand", "tested at": "10 µM", "inhibition [%]": 3}
